# Measurements from ChEMBL document CHEMBL5661979, “Pharmacological inhibition of BMK1 suppresses tumor growth through promyelocytic leukemia protein” (Cancer Cell, 2010).
# Experiments:
# Type in all cases: subcellular
# [1] = molecular target: T1, Dual specificity mitogen-activated protein kinase kinase 3 (Homo sapiens) (UniProt P46734); experiment: Inhibition of MAP2K3 in human HeLa cells lysate at 2 uM pre incubated for 15 mins followed by ATP acyl phosphate probe addition and measured after 10 mins by LC-MS/MS analysis relative to control; conditions: time 25.0 min
# T1 sequence (whole entry): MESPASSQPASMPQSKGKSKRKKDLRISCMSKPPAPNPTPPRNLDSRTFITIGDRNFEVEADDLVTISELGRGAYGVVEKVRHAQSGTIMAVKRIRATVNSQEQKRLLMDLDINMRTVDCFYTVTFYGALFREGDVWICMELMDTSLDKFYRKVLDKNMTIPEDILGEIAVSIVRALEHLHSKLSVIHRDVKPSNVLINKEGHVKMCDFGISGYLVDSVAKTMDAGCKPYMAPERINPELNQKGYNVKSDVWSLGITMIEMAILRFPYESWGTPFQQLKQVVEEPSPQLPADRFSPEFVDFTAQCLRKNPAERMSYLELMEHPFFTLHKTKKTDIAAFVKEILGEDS
# [2] = molecular target: Ribosomal protein S6 kinase beta-1 (Homo sapiens, UniProt P23443); experiment: Inhibition of P70S6K in human HeLa cells lysate at 50 uM pre incubated for 15 mins followed by ATP acyl phosphate probe addition and measured after 10 mins by LC-MS/MS analysis relative to control; conditions: time 25.0 min
# [3] = molecular target: T2, Serine/threonine-protein kinase PLK1 (Homo sapiens, UniProt P53350); experiment: Inhibition of PLK1 in human HeLa cells lysate pre incubated for 15 mins followed by ADP acyl phosphate probe addition and measured after 10 mins by LC-MS/MS analysis
# [4] = molecular target: T2, Serine/threonine-protein kinase PLK1; experiment: Inhibition of PLK1 in human HeLa cells lysate at 2 uM pre incubated for 15 mins followed by ADP acyl phosphate probe addition and measured after 10 mins by LC-MS/MS analysis relative to control; conditions: time 25.0 min
# [5] = Inhibition of PCTAIRE2/ICK in human HeLa cells lysate pre incubated for 15 mins followed by ADP acyl phosphate probe addition and measured after 10 mins by LC-MS/MS analysis
# [6] = molecular target: T3, Serine/threonine-protein kinase Nek9 (Homo sapiens) (UniProt Q8TD19); experiment: Inhibition of NEK9 in human HeLa cells lysate at 50 uM pre incubated for 15 mins followed by ADP acyl phosphate probe addition and measured after 10 mins by LC-MS/MS analysis relative to control; conditions: time 25.0 min
# T3 sequence (whole entry): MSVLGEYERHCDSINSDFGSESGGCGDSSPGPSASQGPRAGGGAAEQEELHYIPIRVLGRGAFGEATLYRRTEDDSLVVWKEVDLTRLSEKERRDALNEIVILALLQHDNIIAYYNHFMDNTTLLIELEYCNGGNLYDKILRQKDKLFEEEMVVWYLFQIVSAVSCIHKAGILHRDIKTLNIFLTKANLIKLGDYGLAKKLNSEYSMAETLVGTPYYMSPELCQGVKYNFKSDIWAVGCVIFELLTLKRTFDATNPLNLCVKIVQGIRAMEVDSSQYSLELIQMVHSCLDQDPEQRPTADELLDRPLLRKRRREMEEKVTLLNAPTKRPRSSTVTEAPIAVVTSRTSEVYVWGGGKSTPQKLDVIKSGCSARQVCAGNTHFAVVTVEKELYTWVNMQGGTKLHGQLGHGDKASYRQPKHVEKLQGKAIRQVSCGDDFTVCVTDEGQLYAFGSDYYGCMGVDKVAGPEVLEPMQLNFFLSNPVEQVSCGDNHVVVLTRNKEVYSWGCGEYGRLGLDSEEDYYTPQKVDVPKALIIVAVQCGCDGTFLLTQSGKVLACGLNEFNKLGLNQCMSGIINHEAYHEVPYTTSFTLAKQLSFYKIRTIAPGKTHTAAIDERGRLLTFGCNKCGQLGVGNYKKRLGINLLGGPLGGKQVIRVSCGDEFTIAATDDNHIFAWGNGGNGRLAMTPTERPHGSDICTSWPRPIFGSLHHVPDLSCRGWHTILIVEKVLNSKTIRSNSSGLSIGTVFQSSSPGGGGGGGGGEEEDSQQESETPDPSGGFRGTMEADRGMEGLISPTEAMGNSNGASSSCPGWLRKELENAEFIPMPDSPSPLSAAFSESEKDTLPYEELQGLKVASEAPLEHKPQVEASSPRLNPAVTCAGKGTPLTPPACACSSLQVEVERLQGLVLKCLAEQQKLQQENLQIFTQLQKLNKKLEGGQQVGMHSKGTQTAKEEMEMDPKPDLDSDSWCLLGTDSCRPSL
# [7] = molecular target: Serine/threonine-protein kinase A-Raf (Homo sapiens, UniProt P10398); experiment: Inhibition of ARAF in human HeLa cells lysate pre incubated for 15 mins followed by ATP acyl phosphate probe addition and measured after 10 mins by LC-MS/MS analysis
# Method in brief: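 KiNativ-type profiling in HeLa lysate (5 mg/mL total protein). Lysate preincubated 15 min with inhibitor at 50, 10, 2, 0.8 or 0 μM, then ATP or ADP acylphosphate probe added (5 μM final) for 10 min. Reaction stopped with urea and analysed by targeted MS, using up to four fragment ions per kinase peptide-probe conjugate. % inhibition calculated against untreated lysate. Duplicate reactions.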
# [8] = molecular target: T4, Serine/threonine-protein kinase ULK3 (Homo sapiens) (UniProt Q6PHR2); experiment: Inhibition of ULK3 in human HeLa cells lysate at 10 uM pre incubated for 15 mins followed by ADP acyl phosphate probe addition and measured after 10 mins by LC-MS/MS analysis relative to control; conditions: time 25.0 min
# T4 sequence (whole entry): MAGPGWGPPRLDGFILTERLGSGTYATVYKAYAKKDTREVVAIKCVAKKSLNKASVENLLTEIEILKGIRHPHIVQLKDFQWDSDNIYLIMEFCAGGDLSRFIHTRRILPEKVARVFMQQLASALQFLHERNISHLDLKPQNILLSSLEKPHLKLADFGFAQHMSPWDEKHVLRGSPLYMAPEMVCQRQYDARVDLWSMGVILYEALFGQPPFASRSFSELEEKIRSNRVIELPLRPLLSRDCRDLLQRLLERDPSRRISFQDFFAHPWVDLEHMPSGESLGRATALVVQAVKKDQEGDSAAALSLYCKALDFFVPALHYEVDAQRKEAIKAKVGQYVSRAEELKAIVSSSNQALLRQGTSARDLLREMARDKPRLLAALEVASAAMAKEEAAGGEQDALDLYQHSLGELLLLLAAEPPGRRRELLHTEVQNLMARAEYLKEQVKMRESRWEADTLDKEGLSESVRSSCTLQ
# [9] = molecular target: T3, Serine/threonine-protein kinase Nek9 (Homo sapiens); experiment: Inhibition of NEK9 in human HeLa cells lysate at 10 uM pre incubated for 15 mins followed by ADP acyl phosphate probe addition and measured after 10 mins by LC-MS/MS analysis relative to control; conditions: time 25.0 min
# [10] = molecular target: Glycogen synthase kinase-3 alpha (Homo sapiens, UniProt P49840); experiment: Inhibition of GSK3A in human HeLa cells lysate at 50 uM pre incubated for 15 mins followed by ATP acyl phosphate probe addition and measured after 10 mins by LC-MS/MS analysis relative to control; conditions: time 25.0 min
# [11] = molecular target: Serine/threonine-protein kinase Chk2 (Homo sapiens, UniProt O96017); experiment: Inhibition of CHK2 in human HeLa cells lysate pre incubated for 15 mins followed by ADP acyl phosphate probe addition and measured after 10 mins by LC-MS/MS analysis
# Sequence of Serine/threonine-protein kinase Chk2 (O96017 whole entry): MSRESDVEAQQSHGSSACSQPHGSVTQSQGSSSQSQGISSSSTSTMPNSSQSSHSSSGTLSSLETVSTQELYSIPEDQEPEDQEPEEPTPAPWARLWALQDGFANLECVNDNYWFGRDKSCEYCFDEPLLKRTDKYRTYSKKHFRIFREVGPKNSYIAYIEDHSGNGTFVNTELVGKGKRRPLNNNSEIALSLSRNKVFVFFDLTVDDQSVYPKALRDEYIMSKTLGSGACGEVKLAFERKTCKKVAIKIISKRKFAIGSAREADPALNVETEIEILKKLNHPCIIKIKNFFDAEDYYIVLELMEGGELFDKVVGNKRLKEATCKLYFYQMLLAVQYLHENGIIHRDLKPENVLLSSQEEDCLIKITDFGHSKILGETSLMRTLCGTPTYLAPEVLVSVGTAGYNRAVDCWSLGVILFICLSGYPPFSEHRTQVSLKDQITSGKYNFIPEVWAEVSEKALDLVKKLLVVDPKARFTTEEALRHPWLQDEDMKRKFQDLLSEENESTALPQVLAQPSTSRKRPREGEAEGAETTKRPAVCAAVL
# T2 sequence (P53350 whole entry): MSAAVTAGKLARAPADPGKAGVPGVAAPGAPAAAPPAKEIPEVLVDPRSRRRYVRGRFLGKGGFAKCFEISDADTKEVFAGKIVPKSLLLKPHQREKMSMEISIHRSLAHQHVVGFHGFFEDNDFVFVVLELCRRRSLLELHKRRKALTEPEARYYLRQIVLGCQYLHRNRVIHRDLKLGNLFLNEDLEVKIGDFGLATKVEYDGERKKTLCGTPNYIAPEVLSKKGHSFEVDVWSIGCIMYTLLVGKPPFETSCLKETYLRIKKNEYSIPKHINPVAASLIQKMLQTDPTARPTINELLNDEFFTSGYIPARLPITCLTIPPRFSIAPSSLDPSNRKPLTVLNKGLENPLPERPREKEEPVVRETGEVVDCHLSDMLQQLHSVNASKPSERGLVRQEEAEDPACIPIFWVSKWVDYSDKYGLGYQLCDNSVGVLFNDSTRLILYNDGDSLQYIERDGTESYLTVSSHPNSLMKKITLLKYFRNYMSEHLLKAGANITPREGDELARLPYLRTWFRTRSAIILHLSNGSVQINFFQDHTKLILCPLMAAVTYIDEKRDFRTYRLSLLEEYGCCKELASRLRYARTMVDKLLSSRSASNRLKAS
# Sequence of Ribosomal protein S6 kinase beta-1 (P23443 whole entry, looked up): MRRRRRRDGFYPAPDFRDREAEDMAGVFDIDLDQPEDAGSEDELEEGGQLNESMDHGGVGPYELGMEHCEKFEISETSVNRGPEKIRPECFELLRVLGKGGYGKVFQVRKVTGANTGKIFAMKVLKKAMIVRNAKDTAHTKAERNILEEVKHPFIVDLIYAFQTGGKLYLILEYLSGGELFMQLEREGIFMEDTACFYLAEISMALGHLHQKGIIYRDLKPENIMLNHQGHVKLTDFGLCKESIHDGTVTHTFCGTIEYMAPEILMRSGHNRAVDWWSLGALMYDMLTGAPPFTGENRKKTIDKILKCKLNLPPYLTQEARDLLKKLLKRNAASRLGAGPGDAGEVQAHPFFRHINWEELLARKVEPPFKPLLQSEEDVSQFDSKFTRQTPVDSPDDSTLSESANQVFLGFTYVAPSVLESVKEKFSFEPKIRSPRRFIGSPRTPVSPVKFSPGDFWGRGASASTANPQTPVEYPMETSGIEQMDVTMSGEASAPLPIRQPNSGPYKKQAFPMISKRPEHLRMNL
# Sequence of Glycogen synthase kinase-3 alpha (P49840 2-483 limits assumed): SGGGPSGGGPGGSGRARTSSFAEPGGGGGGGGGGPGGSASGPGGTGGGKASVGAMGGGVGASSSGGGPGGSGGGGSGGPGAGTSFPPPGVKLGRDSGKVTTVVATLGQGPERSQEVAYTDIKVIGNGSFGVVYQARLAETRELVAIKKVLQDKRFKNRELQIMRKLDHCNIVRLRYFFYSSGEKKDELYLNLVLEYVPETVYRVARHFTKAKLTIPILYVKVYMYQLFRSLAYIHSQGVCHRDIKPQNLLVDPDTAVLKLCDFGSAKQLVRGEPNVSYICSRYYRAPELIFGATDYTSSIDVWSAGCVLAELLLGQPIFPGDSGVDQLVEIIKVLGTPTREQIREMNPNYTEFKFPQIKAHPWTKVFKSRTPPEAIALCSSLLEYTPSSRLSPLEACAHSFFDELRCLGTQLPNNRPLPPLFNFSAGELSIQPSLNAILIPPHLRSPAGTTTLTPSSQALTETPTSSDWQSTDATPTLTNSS
# Sequence of Serine/threonine-protein kinase A-Raf (P10398 whole entry, the tested form may be a part): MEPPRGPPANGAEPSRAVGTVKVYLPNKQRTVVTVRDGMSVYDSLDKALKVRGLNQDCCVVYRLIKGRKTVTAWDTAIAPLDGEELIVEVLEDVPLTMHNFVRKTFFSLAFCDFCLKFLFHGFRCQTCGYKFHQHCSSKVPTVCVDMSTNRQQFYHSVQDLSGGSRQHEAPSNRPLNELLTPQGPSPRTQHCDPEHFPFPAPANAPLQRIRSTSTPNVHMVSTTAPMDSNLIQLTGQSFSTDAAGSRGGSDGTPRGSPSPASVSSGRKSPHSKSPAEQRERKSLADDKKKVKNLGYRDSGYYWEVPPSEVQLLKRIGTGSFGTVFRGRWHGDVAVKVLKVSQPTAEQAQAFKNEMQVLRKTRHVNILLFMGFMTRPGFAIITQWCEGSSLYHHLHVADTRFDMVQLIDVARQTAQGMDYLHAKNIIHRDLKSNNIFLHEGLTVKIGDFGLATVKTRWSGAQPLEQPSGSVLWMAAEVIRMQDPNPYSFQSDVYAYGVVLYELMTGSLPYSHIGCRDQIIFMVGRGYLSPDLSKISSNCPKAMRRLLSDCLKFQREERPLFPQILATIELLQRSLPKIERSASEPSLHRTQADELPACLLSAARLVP
smiles,measurement,setting,value
CCOc1cc(N2CCC(O)CC2)ccc1Nc1ncc2c(n1)N(C)c1ccccc1C(=O)N2C,inhibition,[1],13.5%
same,inhibition,[2],-3.8%
same,IC50,[3],> 50 µM
same,inhibition,[4],0%
same,IC50,[5],> 50 µM
same,inhibition,[6],4.5%
same,IC50,[7],> 50 µM
same,inhibition,[8],1.2%
same,inhibition,[9],4.3%
same,inhibition,[10],10.4%
same,IC50,[11],> 50 µM
